Screening results deposited in PubChem BioAssay by several laboratories.
Plk1 PBD FP = Plk1 (human) PBD binding inhibition; Plk1 PBD phosphopeptide binding, fluorescence polarization; inhibition, %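 (tested at about 20 µM)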; hit rate 0.13% among 97,000; AID 693; in the data active = inhibition above about 34%, passing the limit was not always enough
Target sequence (P53350 whole entry, looked up): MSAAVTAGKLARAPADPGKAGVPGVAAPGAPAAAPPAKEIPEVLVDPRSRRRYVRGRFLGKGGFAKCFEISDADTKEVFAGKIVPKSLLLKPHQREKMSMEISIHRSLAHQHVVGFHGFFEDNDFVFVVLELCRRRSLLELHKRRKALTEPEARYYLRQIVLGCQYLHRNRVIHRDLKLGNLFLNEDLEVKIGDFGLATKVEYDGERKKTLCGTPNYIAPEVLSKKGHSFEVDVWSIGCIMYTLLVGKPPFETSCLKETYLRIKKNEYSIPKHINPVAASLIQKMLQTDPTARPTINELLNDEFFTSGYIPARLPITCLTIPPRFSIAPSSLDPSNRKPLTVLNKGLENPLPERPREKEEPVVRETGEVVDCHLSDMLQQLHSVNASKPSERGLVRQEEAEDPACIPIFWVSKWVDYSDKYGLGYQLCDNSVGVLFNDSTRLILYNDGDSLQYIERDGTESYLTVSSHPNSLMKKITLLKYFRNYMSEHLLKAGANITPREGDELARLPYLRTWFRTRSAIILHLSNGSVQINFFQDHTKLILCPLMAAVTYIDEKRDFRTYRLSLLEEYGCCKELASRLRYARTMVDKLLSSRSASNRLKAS
LYP act = increases human PTPN22 phosphatase activity; recombinant LYP, DiFMUP fluorescence; 0 = plate median, 100 = signal doubled; activation, % at 2 µM; hit rate 0.11% among 96,000;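 active = activation at 2 µM above a set limit, the mean plus 5 SD, cut at about 37% in these data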
LYP inh 2 = inhibitors of human LYP (PTPN22) phosphatase. Q9Y2R2. recombinant LYP catalytic domain, DiFMUP fluorescence. inhibition, % at 2 µM. hit rate 0.21% among 96,000;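 active = inhibition at 2 µM at or above a set limit, the screen mean plus 3 SD, cut at about 24% in these data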;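 also: 0% = DMSO with enzyme and 100% = enzyme fully blocked by orthovanadate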
Rev-RRE block = inhibitors of HIV-1 Rev-RRE RNA interaction. inhibition, % at 8 µM. Rev peptide-RRE RNA binding, FRET. P05866. hit rate 0.79% among 97,000. AID 704;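 active = inhibition above the screen-wide mean plus 3 SD, cut at about 35% in these data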;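 also: 0% = median DMSO wells and 100% = median Neomycin B control wells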
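assay system = Cy5-tagged RRE RNA duplex with fluorescein-tagged Rev peptide | incubation = 5 + 15 min at 25 °C | also added = labelled Rev peptide | measure = % inhibition of FRET ratio versus controls | benchmarks = DMSO wells as 0% and neomycin B wells as 100% inhibition | measured by = FRET fluorescence readout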
EphB4 ephrin blk = blocks human EphB4 binding to ephrin-B2; hit rate 0.15% among 97,000; P54760; EphB4 LBD / TNYL-RAW-Alexa532 peptide, fluorescence polarization; inhibition, % at 7 µM;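 active = inhibition above the screen-wide mean inhibition plus 3 SD, cut at about 15% in these data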;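 also: 0% = DMSO wells and 100% = excess unlabeled TNYL-RAW peptide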
PLK1 kinase inh = PLK1 (human) kinase inhibition. inhibition, % at 10 µM. hit rate 0.53% among 97,000. AID 619. recombinant PLK1 kinase, TR-FRET peptide phosphorylation;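 active = inhibition of 50% or more in the single-concentration screen; inactive = inhibition below 50%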;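 also: 0% = DMSO max control and 100% = H-89 dihydrochloride min control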
PTPN22 act conf = LYP (PTPN22) phosphatase activation confirmation. shares compounds with LYP act. Recombinant LYP, DIFMUP fluorescence; zero set by plate's median compound well. 100 tested, under 10 active. activation, % at 2 µM; call rule not given here
* hit, by the source's call; · = not tested or not shown. In the library only some 1.8% were active in any assay of this set; here they are far more common.

SMILES	Plk1 PBD FP	LYP act	LYP inh 2	Rev-RRE block	EphB4 ephrin blk	PLK1 kinase inh	PTPN22 act conf
COc1ncnc2c1cnn2-c1ccccc1	-4.7	37.6*	-38.3	1.9	0.1	-3.1	1.3
CO/N=C(/CNC(=O)c1ccc(F)cc1)c1ccc(Cl)cc1	-2.1	3.1	-0.1	3.9	10.4	-6.0	·
Cc1cccc(NC(=O)C2NC(=O)CC2c2ccccc2)c1C (stereo not drawn)	25.9	-8.8	8.3	-1.9	-7.5	-7.7	·
COC(=O)c1ccc2c(=O)sc(N3CCC(C(N)=O)CC3)nc2c1	-2.8	38.6*	-40.4	16.7	-0.6	-1.9	-0.5
Cc1ccc(Cl)cc1NC(=O)c1cccc(OC(F)F)c1	12.7	40.2*	-46.2	6.2	7.3	-9.3	6.6
CCOC(=O)n1c(=O)oc2cc(S(=O)(=O)N3CCCCC3)ccc21	0.2	-9.9	8.4	1.4	6.8	-6.7	·
Cc1ccccc1NC(=O)CN(c1ccc(F)cc1)S(C)(=O)=O	3.6	7.7	-9.0	0.8	-5.6	-14.8	·
CC(C)(C)C(=O)NC1CCN(S(=O)(=O)c2ccc(C(F)(F)F)cc2)CC1	9.5	-5.6	5.1	2.8	-3.3	-4.5	·
CN(C)S(=O)(=O)N(CC(=O)Nc1ccccc1F)c1ccccc1	-15.5	39.1*	-38.4	-3.9	-2.1	-4.0	-4.1
CC(=O)Nc1sc2c(c1C(N)=O)CCCC2	14.7	45.2*	-41.6	7.1	3.2	-7.2	10.0
COC(=O)C1=C(C)NC(=O)CC1c1cc(Br)ccc1F (stereo not drawn)	19.8	38.5*	-43.0	-1.7	-1.8	-14.2	-3.2
Cc1ccc(C(=O)C(NC(=O)c2ccco2)Nc2sc3c(c2C(N)=O)CCCC3)cc1 (stereo not drawn)	8.4	4.9	-6.4	-4.1	2.9	-1.6	·
CCOc1ccc(S(=O)(=O)N(CC(=O)O)c2ccc(C)cc2)cc1	-17.2	37.8*	-41.8	2.3	0.3	-2.9	-11.8
O=C(Nc1cnc2ccccn2c1=O)c1ccc(Cl)cc1	-7.8	8.7	-5.9	-2.0	-0.9	-1.5	·
CC(C)n1cc(/C=C2/SC(=O)N(CC(=O)N3CCCC3)C2=O)c2ccccc21	-1.1	1.0	3.7	-4.9	-4.3	-8.9	·
O=C1N/C(=C/c2ccc(N3CCOCC3)cc2)C(=O)N1Cc1ccc(F)cc1	-11.1	-4.0	3.0	5.1	-9.1	-7.4	·
O=C(CNc1ccccc1)N/N=C/c1cc([N+](=O)[O-])ccc1N1CCCC1	-14.2	-3.2	8.2	-0.8	-3.2	-1.6	·
O=C(NCc1ccc2c(c1)OCO2)c1ccc(N2C(=O)C3CCCCC3C2=O)cc1 (stereo not drawn)	5.8	0.4	-0.8	-5.6	1.8	-3.1	·
COc1ccc(-n2cnc3cc(NCc4ccccn4)ccc32)cc1	0.5	41.6*	-37.9	-0.5	0.2	-10.9	-4.0
O=C(Nc1ccccc1)N(Cc1ccccc1)CC(O)C(F)(F)F (stereo not drawn)	-7.5	49.5*	-44.9	-1.3	3.4	-18.9	9.1
Cc1cc(C(=O)O)c(C)n1-c1ccccc1	1.2	-4.1	2.7	0.5	5.6	-12.0	·
CC(C(=O)NC1CCCC1)N(Cc1ccc2c(c1)OCO2)C(=O)c1snc(C(N)=O)c1N (stereo not drawn)	-18.0	42.4*	-44.0	7.9	-4.3	-5.8	-0.5
CCCCC(=O)Nc1sc2c(c1C(=O)OCC)CCC(C=O)=C2Cl	-18.5	-4.9	7.3	3.7	0.1	-15.9	·
CC(=O)Nc1cccc(-c2csc(Nc3cc(C)ccn3)n2)c1	-3.6	5.2	-1.8	11.1	7.5	-10.8	·
COc1ccccc1-n1cnc2cc(NCc3ccccn3)ccc21	-15.3	-14.1	16.4	3.8	2.9	-11.9	·
SMILES	Plk1 PBD FP	LYP act	LYP inh 2	Rev-RRE block	EphB4 ephrin blk	PLK1 kinase inh	PTPN22 act conf
COc1ccccc1NC(=O)CN1CCN(C(=O)c2ccco2)CC1	0.0	37.0*	-37.5	-1.5	-3.0	-11.3	0.0
N#CC1=C(SCC(N)=O)NC2=C(C(=O)c3ccccc32)C1c1ccc(Cl)cc1 (stereo not drawn)	16.2	1.0	1.2	9.8	-0.6	-10.7	·
O=C(NCc1ccco1)Nc1cccs1	0.8	37.4*	-41.8	0.5	1.7	-23.2	4.8
CCOc1cc(CNC(C)C)c(Cl)cc1OCC(=O)NCCc1ccccc1	1.6	2.0	-6.3	3.8	0.0	-5.0	·
CC(=O)Nc1ccc(S(=O)(=O)N2CCSC2c2ccc(Cl)cc2)cc1 (stereo not drawn)	-4.5	38.3*	-39.9	13.6	-1.4	-17.8	4.7
COc1cc(OC)c(C2N(C)c3ccccc3N2C)cc1OC	2.2	39.3*	-41.7	2.8	-1.8	-8.1	6.3
O=C(COc1ccc(Br)cc1CO)Nc1ccccc1F	-5.2	37.7*	-44.9	-0.3	-7.6	-1.9	-2.5
COc1cc(OC)cc(-c2cc3nc(C)c(CCC(=O)O)c(=O)n3[nH]2)c1	36.2	48.8*	-53.1	1.4	-3.3	7.2	-2.3
CC1(C)CC(=O)C2=C(C1)N(Cc1ccco1)C(=O)C2(O)C(F)(F)F (stereo not drawn)	-4.7	37.4*	-41.2	-4.4	-8.8	-3.3	2.6
CCSC1=N/C(=C\c2ccc(C(=O)O)cc2)C(=O)S1	-2.4	2.4	-3.1	5.9	-1.7	-9.1	·
O=C(COC(=O)c1cccc(C(=O)OCC(=O)c2ccc(Br)cc2)n1)c1ccc(Br)cc1	5.3	40.7*	-46.7	3.0	-4.7	-9.0	-10.1
C/C(=N/OCC(=O)Nc1ccc(C)cc1C)c1cccs1	-14.3	1.9	-3.5	4.4	5.0	-18.9	·
CC(=O)Nc1nc2n(n1)C(c1ccc(Cl)cc1)C=C(C)N2 (stereo not drawn)	-39.4	-5.7	3.5	7.9	-1.0	7.2	·
